{"source": "ChEMBL document CHEMBL4312006", "about": "“A novel chalcone derivative as Nrf2 activator attenuates learning and memory impairment in a scopolamine-induced mouse model” (Eur J Med Chem, 2020)", "key": {"[1]": {"molecular_target": "T1, Nuclear factor erythroid 2-related factor 2 (Mus musculus) (UniProt Q60795)", "T1 sequence (whole entry)": "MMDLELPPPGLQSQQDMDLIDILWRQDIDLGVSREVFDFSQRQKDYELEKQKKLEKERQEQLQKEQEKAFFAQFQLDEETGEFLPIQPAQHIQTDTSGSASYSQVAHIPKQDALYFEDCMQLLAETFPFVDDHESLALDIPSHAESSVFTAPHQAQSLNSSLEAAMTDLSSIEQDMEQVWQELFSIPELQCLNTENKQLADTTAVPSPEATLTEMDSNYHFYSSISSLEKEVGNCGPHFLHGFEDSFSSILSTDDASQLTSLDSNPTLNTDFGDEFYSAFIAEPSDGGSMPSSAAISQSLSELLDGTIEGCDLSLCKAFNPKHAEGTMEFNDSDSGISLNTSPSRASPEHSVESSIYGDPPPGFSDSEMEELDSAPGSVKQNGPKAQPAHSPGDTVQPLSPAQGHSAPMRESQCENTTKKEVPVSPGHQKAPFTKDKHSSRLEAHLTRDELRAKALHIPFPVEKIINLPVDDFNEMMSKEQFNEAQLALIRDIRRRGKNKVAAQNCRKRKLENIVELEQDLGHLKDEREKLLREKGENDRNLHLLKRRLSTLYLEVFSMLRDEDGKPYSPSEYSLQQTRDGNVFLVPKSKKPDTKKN", "assay": "Activation of NRF2 in mouse BV2 cells assessed as upregulation of HO1 at 20 uM by ELISA relative to control", "assay_type": "cell-based"}, "BV-2": {"tested_on": "BV-2", "assay": "Inhibition of H2O2-stimulated ROS accumulation in mouse BV2 cells preincubated for 24 hrs followed by H2O2 stimulation for 20 mins by DCFH-DA dye based fluorescence microscopy", "assay_type": "functional, cell-based", "procedure,_shortened": "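BV-2 cells treated with a range of compound concentrations for 24 h at 37 °C. Loaded with 40 μM DCFH-DA for 40 min, then 300 μM H2O2 added for 20 min in the dark. Cells washed with PBS and DCF fluorescence imaged by digital microscopy.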"}, "[2]": {"molecular_target": "T1, Nuclear factor erythroid 2-related factor 2 (Mus musculus)", "assay": "Activation of NRF2 in mouse BV2 cells assessed as increase in SOD activity incubated for 24 hrs by WST-1 based assay", "assay_type": "cell-based", "procedure,_shortened": "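BV-2 cells (1.0×10^6) treated with compound for 24 h, or for 6 h followed by 400 μM H2O2 for 18 h. Cells washed, sonicated in ice-cold PBS and centrifuged; supernatant assayed by WST-1/superoxide inhibition. Activity derived from the IC50 of the inhibition curve and given as U/mg protein (1 U = 50% inhibition of WST-1 reduction).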"}, "CYP2D6": {"molecular_target": "CYP2D6 (Homo sapiens, UniProt P10635)", "sequence (P10635 whole entry)": "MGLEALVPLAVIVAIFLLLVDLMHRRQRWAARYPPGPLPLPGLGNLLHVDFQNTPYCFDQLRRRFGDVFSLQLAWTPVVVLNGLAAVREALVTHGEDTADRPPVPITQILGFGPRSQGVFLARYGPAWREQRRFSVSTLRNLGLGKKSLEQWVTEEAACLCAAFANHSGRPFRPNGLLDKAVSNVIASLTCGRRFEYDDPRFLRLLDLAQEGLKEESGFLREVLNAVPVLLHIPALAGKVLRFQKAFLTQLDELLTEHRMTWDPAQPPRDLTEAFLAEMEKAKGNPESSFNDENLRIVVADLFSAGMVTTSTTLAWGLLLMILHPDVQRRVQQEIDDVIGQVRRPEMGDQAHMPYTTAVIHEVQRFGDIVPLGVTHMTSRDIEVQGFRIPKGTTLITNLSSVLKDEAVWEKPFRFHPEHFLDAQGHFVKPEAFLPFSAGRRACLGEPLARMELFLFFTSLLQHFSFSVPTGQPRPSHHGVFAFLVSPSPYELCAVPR", "assay": "Inhibition of CYP2D6 (unknown origin) assessed as remaining activity relative to control", "assay_type": "ADME"}, "[3]": {"assay": "Stability in human liver microsomes assessed as compound remaining after 30 mins", "assay_type": "ADME, Microsome", "details": "read-out: Stability"}, "CYP3A4": {"molecular_target": "CYP3A4 (Homo sapiens, UniProt P08684)", "sequence (P08684 whole entry)": "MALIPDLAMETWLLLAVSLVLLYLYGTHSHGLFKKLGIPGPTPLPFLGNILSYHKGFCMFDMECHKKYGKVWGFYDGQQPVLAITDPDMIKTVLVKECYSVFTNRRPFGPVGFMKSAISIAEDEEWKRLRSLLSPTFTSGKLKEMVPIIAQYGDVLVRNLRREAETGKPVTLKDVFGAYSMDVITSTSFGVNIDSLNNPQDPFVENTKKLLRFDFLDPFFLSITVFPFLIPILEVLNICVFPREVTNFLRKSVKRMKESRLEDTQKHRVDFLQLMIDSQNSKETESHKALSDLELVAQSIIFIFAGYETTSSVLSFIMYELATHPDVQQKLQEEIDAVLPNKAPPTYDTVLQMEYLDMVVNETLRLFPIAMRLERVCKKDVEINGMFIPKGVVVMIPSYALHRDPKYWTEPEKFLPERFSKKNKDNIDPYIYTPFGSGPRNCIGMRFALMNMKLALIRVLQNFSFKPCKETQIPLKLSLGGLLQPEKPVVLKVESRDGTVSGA", "assay": "Inhibition of CYP3A4 (unknown origin) assessed as remaining activity relative to control", "assay_type": "ADME"}, "[4]": {"molecular_target": "T1, Nuclear factor erythroid 2-related factor 2 (Mus musculus)", "assay": "Activation of NRF2 in mouse BV2 cells assessed as increase in HO1 protein expression incubated for 12 hrs by Western blot analysis", "assay_type": "cell-based", "procedure,_shortened": "(§1)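 BV-2 cells washed in ice-cold PBS and lysed on ice for 40 min in RIPA buffer with protease inhibitors. Nuclear fractions prepared separately. 10 μg protein run on SDS-PAGE and blotted to PVDF. Membranes blocked in 5% skim milk/TBST and probed overnight at 4 °C for Nrf2, HO-1, GCLM or SOD1. HRP secondary with ECL detection. Band densities normalised to Lamin B1 or β-actin.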"}, "[5]": {"molecular_target": "T1, Nuclear factor erythroid 2-related factor 2 (Mus musculus)", "assay": "Activation of NRF2 in mouse BV2 cells assessed as increase in HO1 protein expression at 10 uM incubated for 12 hrs by Western blot analysis", "assay_type": "cell-based", "procedure,_shortened": "as §1"}, "Keap1/Nrf2": {"molecular_target": "Keap1/Nrf2 (Homo sapiens, UniProt Q14145+Q16236)", "sequence (Q16236 whole entry)": "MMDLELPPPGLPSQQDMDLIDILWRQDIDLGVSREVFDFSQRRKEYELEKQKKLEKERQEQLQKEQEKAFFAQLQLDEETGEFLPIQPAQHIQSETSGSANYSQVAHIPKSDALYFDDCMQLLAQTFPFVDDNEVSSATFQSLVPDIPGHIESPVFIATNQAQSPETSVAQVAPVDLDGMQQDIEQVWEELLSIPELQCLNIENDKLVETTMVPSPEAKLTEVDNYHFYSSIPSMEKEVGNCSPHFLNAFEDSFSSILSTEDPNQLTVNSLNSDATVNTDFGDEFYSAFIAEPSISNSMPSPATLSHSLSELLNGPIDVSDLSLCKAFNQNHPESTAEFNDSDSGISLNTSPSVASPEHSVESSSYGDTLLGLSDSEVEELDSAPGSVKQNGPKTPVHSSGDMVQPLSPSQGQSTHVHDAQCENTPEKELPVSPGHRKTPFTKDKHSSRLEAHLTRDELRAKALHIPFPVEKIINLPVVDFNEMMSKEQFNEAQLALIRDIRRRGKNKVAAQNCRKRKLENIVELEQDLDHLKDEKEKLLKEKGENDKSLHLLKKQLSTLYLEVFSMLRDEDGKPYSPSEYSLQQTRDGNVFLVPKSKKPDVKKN", "sequence (Q14145 whole entry)": "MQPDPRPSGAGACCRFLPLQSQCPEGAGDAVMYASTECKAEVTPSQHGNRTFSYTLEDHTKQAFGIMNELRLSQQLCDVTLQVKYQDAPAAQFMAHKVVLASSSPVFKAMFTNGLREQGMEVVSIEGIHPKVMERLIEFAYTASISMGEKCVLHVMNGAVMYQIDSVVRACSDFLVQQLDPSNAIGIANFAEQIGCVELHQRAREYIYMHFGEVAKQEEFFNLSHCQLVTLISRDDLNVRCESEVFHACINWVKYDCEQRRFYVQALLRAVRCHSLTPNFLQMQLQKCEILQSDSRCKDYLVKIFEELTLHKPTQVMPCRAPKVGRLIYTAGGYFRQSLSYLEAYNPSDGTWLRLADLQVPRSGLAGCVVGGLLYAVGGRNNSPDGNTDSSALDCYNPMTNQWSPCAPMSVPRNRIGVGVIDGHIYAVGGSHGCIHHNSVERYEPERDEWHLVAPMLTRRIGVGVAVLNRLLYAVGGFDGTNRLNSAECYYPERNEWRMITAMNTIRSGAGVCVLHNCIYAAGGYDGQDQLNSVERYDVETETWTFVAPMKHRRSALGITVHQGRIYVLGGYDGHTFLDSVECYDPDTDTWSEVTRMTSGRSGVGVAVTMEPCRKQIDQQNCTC", "assay": "(§2) Activation of NRF2 in human U2OS cells co-expressing Keap1 (unknown origin) assessed as induction of NRF2 translocation to nucleus incubated for 6 hrs by beta-galactosidase based chemiluminescent assay", "assay_type": "cell-based", "procedure,_shortened": "(§3)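 PathHunter U2OS cells engineered to co-express enzyme donor-tagged NRF2 and nuclear-localized enzyme acceptor; Nrf2 nuclear translocation reconstitutes β-galactosidase. Cells in 96-well plates exposed to a range of compound concentrations for 6 h at room temperature (20–23 °C), then 1 h with detection reagent in the dark; chemiluminescence (RLU) read. EC50 from concentration-response curve, mean ± SEM, triplicate.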"}, "[6]": {"molecular_target": "Keap1/Nrf2 (Homo sapiens) (UniProt Q16236+Q14145)", "sequence (Q14145 whole entry, looked up)": "as the sequence (Q14145 whole entry) above", "sequence (Q16236 whole entry, looked up)": "as the sequence (Q16236 whole entry) above", "assay": "as §2", "assay_type": "cell-based", "procedure,_shortened": "as §3"}, "[7]": {"assay": "Lipophilicity, log P of the compound", "assay_type": "physicochemical", "details": "octanol/water"}, "CYP2C9": {"molecular_target": "CYP2C9 (Homo sapiens, UniProt P11712)", "sequence (P11712 whole entry)": "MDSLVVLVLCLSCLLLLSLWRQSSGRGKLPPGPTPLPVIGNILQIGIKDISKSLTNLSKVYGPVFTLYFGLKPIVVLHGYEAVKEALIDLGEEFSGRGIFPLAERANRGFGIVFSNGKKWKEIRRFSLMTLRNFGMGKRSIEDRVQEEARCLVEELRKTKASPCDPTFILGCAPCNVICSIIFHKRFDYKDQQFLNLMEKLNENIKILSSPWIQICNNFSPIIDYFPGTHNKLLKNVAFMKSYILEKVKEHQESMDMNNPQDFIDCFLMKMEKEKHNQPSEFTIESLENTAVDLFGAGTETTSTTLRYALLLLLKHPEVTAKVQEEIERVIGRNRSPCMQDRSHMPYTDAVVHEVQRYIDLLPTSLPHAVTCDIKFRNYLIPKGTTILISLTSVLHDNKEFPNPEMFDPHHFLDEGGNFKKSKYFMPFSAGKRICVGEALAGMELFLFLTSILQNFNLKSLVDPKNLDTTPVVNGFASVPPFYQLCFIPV", "assay": "Inhibition of CYP2C9 (unknown origin) assessed as remaining activity relative to control", "assay_type": "ADME"}, "[8]": {"molecular_target": "T1, Nuclear factor erythroid 2-related factor 2 (Mus musculus)", "assay": "Activation of NRF2 in mouse BV2 cells assessed reduction in LPS-stimulated IL-6 level preincubated for 3 hrs followed by LPS stimulation for 24 hrs by ELISA", "assay_type": "cell-based", "procedure,_shortened": "(§4)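 BV-2 cells pre-incubated with a range of compound concentrations for 3 h, then stimulated with 0.2 μg/mL LPS for 24 h. TNF-α or IL-6 in the culture medium quantified by sandwich ELISA kits. Compared with LPS-treated control by one-way ANOVA with Dunnett's test.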"}, "[9]": {"molecular_target": "T1, Nuclear factor erythroid 2-related factor 2 (Mus musculus)", "assay": "Activation of NRF2 in mouse BV2 cells assessed as increase in nuclear NRF2 level incubated for 6 hrs by Western blot analysis", "assay_type": "cell-based", "procedure,_shortened": "as §1"}, "[10]": {"molecular_target": "T1, Nuclear factor erythroid 2-related factor 2 (Mus musculus)", "assay": "Activation of NRF2 in mouse BV2 cells assessed as inhibition of LPS-stimulated iNOS expression at 10 uM preincubated for 3 hrs followed by LPS stimulation for 24 hrs by Western blot analysis relative to control", "assay_type": "cell-based", "design": "scale not given: the % may be the effect or the level left", "procedure,_shortened": "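LPS-stimulated BV-2 cells pretreated with compound for 3 h. iNOS immunoblot (1:500) on 10 μg RIPA lysate protein, detected by ECL. Densities normalised to β-actin or Lamin B1 and compared with LPS-treated control.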"}, "[11]": {"molecular_target": "T1, Nuclear factor erythroid 2-related factor 2 (Mus musculus)", "assay": "Activation of NRF2 in mouse BV2 cells assessed reduction of LPS-stimulated TNF-alpha level preincubated for 3 hrs followed by LPS stimulation for 24 hrs by ELISA", "assay_type": "cell-based", "procedure,_shortened": "as §4"}, "[12]": {"assay": "Stability in human plasma assessed as compound remaining after 30 mins", "assay_type": "ADME, cell-free", "details": "read-out: Stability"}, "[13]": {"molecular_target": "T1, Nuclear factor erythroid 2-related factor 2 (Mus musculus)", "assay": "Activation of NRF2 in mouse BV2 cells upregulation of SOD1 protein expression incubated for 6 hrs by Western blot analysis", "assay_type": "cell-based", "procedure,_shortened": "as §1"}, "[14]": {"molecular_target": "T1, Nuclear factor erythroid 2-related factor 2 (Mus musculus)", "assay": "Activation of NRF2 in mouse BV2 cells assessed as inhibition of LPS-stimulated NO production preincubated for 6 hrs followed by LPS stimulation for 24 hrs by Griess reagent-based assay", "assay_type": "cell-based", "procedure,_shortened": "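BV-2 cells pretreated with a range of compound concentrations for 6 h, then stimulated with 1 µg/mL LPS for 24 h. Medium nitrite measured by Griess reaction (sulfanilamide/phosphoric acid, then NED, 5 min each at room temperature in the dark). Absorbance at 540 nm read against a nitrite standard curve.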"}, "CYP2C19": {"molecular_target": "CYP2C19 (Homo sapiens, UniProt P33261)", "sequence (P33261 whole entry)": "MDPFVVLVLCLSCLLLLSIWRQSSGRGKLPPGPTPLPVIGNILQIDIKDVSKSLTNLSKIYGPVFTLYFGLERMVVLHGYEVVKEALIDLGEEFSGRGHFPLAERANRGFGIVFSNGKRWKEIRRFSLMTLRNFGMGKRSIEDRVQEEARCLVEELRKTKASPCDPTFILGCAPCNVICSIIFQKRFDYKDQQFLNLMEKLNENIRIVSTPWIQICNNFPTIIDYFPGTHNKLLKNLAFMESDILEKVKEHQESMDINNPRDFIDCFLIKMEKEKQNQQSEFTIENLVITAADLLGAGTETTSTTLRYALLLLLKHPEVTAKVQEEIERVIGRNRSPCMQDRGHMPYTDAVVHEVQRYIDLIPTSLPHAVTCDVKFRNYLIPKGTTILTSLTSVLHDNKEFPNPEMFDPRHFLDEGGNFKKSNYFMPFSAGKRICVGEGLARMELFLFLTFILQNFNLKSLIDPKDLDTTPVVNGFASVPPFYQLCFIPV", "assay": "Inhibition of CYP2C19 (unknown origin) assessed as remaining activity relative to control", "assay_type": "ADME"}, "[15]": {"molecular_target": "T1, Nuclear factor erythroid 2-related factor 2 (Mus musculus)", "assay": "Activation of NRF2 in mouse BV2 cells assessed as increase in GCLM protein expression at 3 uM incubated for 6 hrs by Western blot analysis", "assay_type": "cell-based", "procedure,_shortened": "as §1"}}, "note": "pEC50: −log10 of the molar value. Calls of active or inactive are those of the source. The rule behind the calls is not given here."}
{"smiles": "CN1CCN(C(=O)COc2ccc(C(=O)/C=C/c3ccccc3C(F)(F)F)cc2)CC1.Cl", "values": [{"measurement": "Activity", "setting": "[1]", "result": 589, "unit": "%"}, {"measurement": "inhibition", "setting": "BV-2", "result": "Dose-dependent effect"}, {"measurement": "Activity", "setting": "[2]", "result": "Dose-dependent effect"}, {"measurement": "activity", "setting": "CYP2D6", "result": "> 100", "unit": "%"}, {"measurement": "remaining at 0.5 h", "setting": "[3]", "result": 16.1, "unit": "%"}, {"measurement": "activity", "setting": "CYP3A4", "result": "> 100", "unit": "%"}, {"measurement": "Activity", "setting": "[4]", "result": "Dose-dependent effect"}, {"measurement": "fold change (FC)", "setting": "[5]", "result": "> 7"}, {"measurement": "pEC50", "setting": "Keap1/Nrf2", "result": 6.20}, {"measurement": "Activity", "setting": "[6]", "result": "Dose-dependent effect"}, {"measurement": "logP", "setting": "[7]", "result": 3.22}, {"measurement": "activity", "setting": "CYP2C9", "result": 95.1, "unit": "%"}, {"measurement": "Activity", "setting": "[8]", "result": "Dose-dependent effect"}, {"measurement": "Activity", "setting": "[9]", "result": "Dose-dependent effect"}, {"measurement": "Activity", "setting": "[10]", "result": 100, "unit": "%"}, {"measurement": "Activity", "setting": "[11]", "result": "Dose-dependent effect"}, {"measurement": "remaining at 0.5 h", "setting": "[12]", "result": "> 100", "unit": "%"}, {"measurement": "Activity", "setting": "[13]", "result": "Dose-dependent effect"}, {"measurement": "Activity", "setting": "[14]", "result": "Dose-dependent effect"}, {"measurement": "activity", "setting": "CYP2C19", "result": 79.3, "unit": "%"}, {"measurement": "Activity", "setting": "[15]", "result": "Active"}]}
